Only some compounds are listed: those with a hit (about 4.8% of all), similar ones and a draw of the others.
UCH37 inh – inhibitors of human deubiquitinating enzyme UCH37; purified proteasome/UCH37, Ub-AMC cleavage fluorescence; inhibition, % (test concentration not listed); hit rate 0.33% among 330,000;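 active = mean inhibition over replicate wells above about 20%, limit read from the data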
Target sequence (Q9Y5K5 whole entry, looked up): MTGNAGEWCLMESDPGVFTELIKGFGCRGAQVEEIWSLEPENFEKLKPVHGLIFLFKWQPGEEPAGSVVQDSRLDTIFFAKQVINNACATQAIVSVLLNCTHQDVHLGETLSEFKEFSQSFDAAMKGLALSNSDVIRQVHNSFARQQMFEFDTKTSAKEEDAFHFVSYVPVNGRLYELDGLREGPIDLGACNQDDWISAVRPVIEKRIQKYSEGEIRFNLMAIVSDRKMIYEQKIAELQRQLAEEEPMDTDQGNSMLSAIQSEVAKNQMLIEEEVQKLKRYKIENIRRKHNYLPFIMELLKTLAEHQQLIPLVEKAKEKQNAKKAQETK
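Material: Human UCH37 enzyme supplied as purified proteasome complex | Schedule: 30 min compound-proteasome preincubation then 25 min substrate reaction, room temperature | Detection: AMC fluorescence from Ub-AMC cleavage, excitation 355 nm, emission 460 nm | Benchmarks: Wells without proteasome as full block, compound-free enzyme plus substrate as uninhibited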
Calb FLC – C. albicans growth modulation with fluconazole; growth inhibition, % (no concentration beside the values); hit rate 0.57% among 300,000; C. albicans CaCi-2 + fluconazole, Alamar Blue growth, 48 h;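 active = growth inhibition above about 58% in most replicates, limit read from the data, passing the limit was not always enough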;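 note: all wells also contain fluconazole at 8 µg/ml as a sub-toxic cotreatment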
NALP3 yeast inh – inhibitors of NALP3 inflammasome in yeast | AID 2825 | hit rate 0.39% among 330,000 | Yeast reconstituted NLRP3/ASC/caspase-1, beta-gal luminescence, 24 h | inhibition, % at 10 µM;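 active = inhibition of 50% or more; inactive = inhibition below 50%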
ATG4B inhibitor – inhibitors of human ATG4B cysteine protease | inhibition, % at 8.33 µM | ATG4B cleavage of LC3-PLA2, NBD-HPC fluorescence, 1 h | hit rate 0.51% among 340,000; in the data active = inhibition above about 40%
NALP1 inh – inhibitors of NALP1 inflammasome in yeast | hit rate 0.61% among 280,000 | inhibition, % at 10 µM | S. cerevisiae NALP1/ASC/caspase-1 growth, X-gal OD620, 72 h; in the data active = inhibition mostly above about 24%, no sharp cut-off; inactive = mostly below about 32%
ALR H2O2 inh – human ALR oxidase inhibition via reduced H2O2. hit rate 3.8% among 290,000. purified ALR, DTT oxidation, H2O2 HRP-luminol luminescence. AID 485317. inhibition, % (no concentration beside the values);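 active = mean replicate inhibition above about 79%, with every replicate also reaching it, limit read from the data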
Target sequence (P55789 whole entry, looked up): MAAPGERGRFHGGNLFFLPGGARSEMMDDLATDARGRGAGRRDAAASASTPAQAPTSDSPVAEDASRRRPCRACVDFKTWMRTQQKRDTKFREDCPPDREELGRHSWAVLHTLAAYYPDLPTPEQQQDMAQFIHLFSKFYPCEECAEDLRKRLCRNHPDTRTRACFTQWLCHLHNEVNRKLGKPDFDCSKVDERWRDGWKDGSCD
Each line names hits and unclear results; the compound was inactive in the other large screens.

S=C(Nc1ccccc1)Nc1nc2ccccc2n1CCOc1ccc(Cl)cc1	Calb FLC 92.0
Cc1ccc(NCc2n[nH]c(=S)n2-c2ccccc2)c(C)c1	ALR H2O2 inh 98
Oc1ccc(-c2cn3cc(C(F)(F)F)ccc3n2)cc1	ALR H2O2 inh 90.2
CCN(CC)CCN1c2ccccc2Sc2ccc3ccccc3c21	ALR H2O2 inh 98
O=C(Nc1ccc(N2CCCC2)cc1)c1cccc(-c2cc3ccccc3oc2=O)c1	none (no result: ALR H2O2 inh)
COc1cc(/C=N/N2CCCCC2)cc([N+](=O)[O-])c1O	ALR H2O2 inh 98 (no result: UCH37 inh)
COc1ccc(CCNC(=O)CSc2c[nH]c3ccccc23)cc1OC	ALR H2O2 inh 97.2
Cc1ccccc1NS(=O)(=O)c1ccc(-c2ccc(=O)[nH]n2)o1	none
CC(=O)Nc1ccc(NC(=O)CCCSc2nc3ccccc3s2)cc1	none
CC(C)C(c1nnnn1C1CCCC1)N1c2ccccc2CC1C (centres undefined)	ALR H2O2 inh 98.6
Cc1cc(C=NNC(=O)C(=O)N2CCCC2)c(C)n1-c1cccc(Br)c1	none (no result: Calb FLC, NALP3 yeast inh, ATG4B inhibitor, NALP1 inh, ALR H2O2 inh)
CC(C)C(c1nnnn1C1CCCCC1)N1CCc2ccccc21 (centres undefined)	none
O=C(NN=Cc1ccc(OC(=O)c2ccco2)cc1)c1ccc[n+]([O-])c1	none (no result: Calb FLC, NALP3 yeast inh, ATG4B inhibitor, NALP1 inh, ALR H2O2 inh)
Cc1cc(=O)[nH]c(SCC(=O)Nc2nnc(SCc3ccccc3)s2)n1	none (no result: UCH37 inh)
CN(C)/C=C1/C=C(c2ccccc2)OC1=O	ALR H2O2 inh 98.7
CN1CCN(S(=O)(=O)c2ccc(N3CCN(c4ccc(O)cc4)CC3)c([N+](=O)[O-])c2)CC1	ALR H2O2 inh 98 (no result: NALP1 inh)
N#CC(C#N)=c1ccc2c(c1)N1C3=C(CCCC3)CC3CCCCC31N=2 (centres undefined)	none
OCC(O)C(O)C(O)C(O)c1nc2ccccc2[nH]1 (centres undefined)	NALP1 inh 25
NNC(=O)c1sc(-c2ccc(Cl)cc2)cc1N	ALR H2O2 inh 97.6
CC(C)CN1C(=O)c2ccc(C(=O)Nc3ccccc3C(=O)O)cc2C1=O	ALR H2O2 inh 80.7
COc1ccc(C(=O)NNC2CC(=O)N(Cc3ccccc3)C2=O)cc1OC (centres undefined)	none (no result: NALP1 inh, ALR H2O2 inh)
Cc1oc(-c2ccccc2F)nc1CS(=O)CC(=O)NCc1cccs1 (centres undefined)	ALR H2O2 inh 99.7
CCCc1nc(SCC(=O)Nc2ccc(N3CCOCC3)cc2)c2ccccc2n1	ALR H2O2 inh 98.5 (no result: UCH37 inh)
CCOc1cc(-c2c(C#N)c(N)nc3c2CCCC3C)ccc1O (centres undefined)	ALR H2O2 inh 97.6
COc1ccc(-c2cc(C(F)F)n3ncc(C(=O)Nc4cc(C)on4)c3n2)cc1	Calb FLC inconclusive, NALP1 inh 43
CCC(=O)NC(c1cccs1)c1cc(Cl)c2cccnc2c1O (centres undefined)	Calb FLC 99
O=C(NN=C/C(Cl)=C/c1ccccc1)c1ccc2c(c1)OCO2	none (no result: Calb FLC, NALP3 yeast inh, ATG4B inhibitor, NALP1 inh, ALR H2O2 inh)
COc1cc(/C=C(\C#N)c2nc3ccccc3[nH]2)cc(OC)c1O	ALR H2O2 inh 99 (no result: NALP3 yeast inh)
CCN1/C(=C/c2ccc3ccccc3[n+]2CC)C=Cc2ccccc21	Calb FLC 105.1
CON=Cc1cccn1-c1nccc(N(C)C)c1C#N	none (no result: Calb FLC, NALP3 yeast inh, ATG4B inhibitor, NALP1 inh, ALR H2O2 inh)
Cc1ccc(/C=C2\SC(=S)N(/N=C/c3cc([N+](=O)[O-])ccc3O)C2=O)o1	Calb FLC inconclusive, ATG4B inhibitor 46.6, ALR H2O2 inh 98.1 (no result: UCH37 inh)
Cn1cccc1C=NNC(=O)c1ccco1	none (no result: Calb FLC, NALP3 yeast inh, ATG4B inhibitor, NALP1 inh, ALR H2O2 inh)
CC(C)CN(CC(C)C)c1ccc(C=Nn2cnnc2)cc1[N+](=O)[O-]	none (no result: Calb FLC, NALP3 yeast inh, ATG4B inhibitor, NALP1 inh, ALR H2O2 inh)
O=c1ccc2cc3c4c(c2o1)CCCN4CCC3	none
O=C1C(=O)N(CCO)C(c2ccccc2[N+](=O)[O-])/C1=C(\O)c1ccccc1 (centres undefined)	none
COc1cc(C=Nn2nnnc2N)ccc1OCC(N)=O	none (no result: Calb FLC, NALP3 yeast inh, ATG4B inhibitor, NALP1 inh, ALR H2O2 inh)
O=C(NC(c1ccc(Cl)cc1)c1cc(Cl)c2cccnc2c1O)c1cccnc1 (centres undefined)	Calb FLC 84 (no result: NALP3 yeast inh)
